Measured values as given in ChEMBL document CHEMBL1125357, “Gonadotropin-releasing hormone antagonists with N omega-triazolylornithine, -lysine, or -p-aminophenylalanine residues at positions 5 and 6” (J Med Chem, 1992).
Starred links: 1 amine or outer side, 2 acyl side, 3 side chain; linkers in the order of their positions; H or OH if unused. Non-standard residues stand in square brackets, D forms with d. Residues, ends and D or L forms follow the SMILES beside them. *: point of attachment. Phe(4-NH(5-NH2triazol-3-yl)) = Nc1nc(Nc2ccc(C[C@H](N)C(=O)O)cc2)n[nH]1; dNva(5-oxo-5-(4-MeOPh)) = COc1ccc(C(=O)CC[C@@H](N)C(=O)O)cc1; X1 = Nc1nc(Nc2ccc(C[C@@H](N[*:1])C(=O)[*:2])cc2)n[nH]1; Triazol3yl(1,2,4-5-NH2) = Nc1nc(*)n[nH]1; dPhe(4-Cl) = N[C@H](Cc1ccc(Cl)cc1)C(=O)O; d2Nal = N[C@H](Cc1ccc2ccccc2c1)C(=O)O; Lys(iPr) = CC(C)NCCCC[C@H](N)C(=O)O; dCit = NC(=O)NCCC[C@@H](N)C(=O)O; d3Pal = N[C@H](Cc1cccnc1)C(=O)O; NMeL = CN[C@@H](CC(C)C)C(=O)O; Nicotinoyl = O=C(c1cccnc1)*; dOrn = NCCC[C@@H](N)C(=O)O; Orn = NCCC[C@H](N)C(=O)O

Legend:
[1] = biological target: T1, Gonadotropin-releasing hormone receptor (Homo sapiens, UniProt P30968); experiment: The binding affinity towards Gonadotropin-releasing hormone receptor
T1 sequence (P30968 whole entry): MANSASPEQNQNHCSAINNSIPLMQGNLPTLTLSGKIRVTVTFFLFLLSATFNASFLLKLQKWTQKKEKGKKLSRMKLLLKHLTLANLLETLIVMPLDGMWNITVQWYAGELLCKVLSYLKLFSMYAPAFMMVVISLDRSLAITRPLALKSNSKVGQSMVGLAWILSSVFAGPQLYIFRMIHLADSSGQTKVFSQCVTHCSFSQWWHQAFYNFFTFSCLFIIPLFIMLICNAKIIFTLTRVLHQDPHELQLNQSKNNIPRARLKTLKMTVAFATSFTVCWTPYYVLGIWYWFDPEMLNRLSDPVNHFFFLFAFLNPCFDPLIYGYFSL

[2] = Retention time of the compound; format: ADME
Outline: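 Peptide (0.5 mg/mL, 10 μL) was loaded in TEAP pH 7.0/CH3CN (76/24), acidified with H3PO4 where insoluble. Elution used a 30-48% CH3CN gradient over 30 min at 1.5 mL/min. Retention time is reported in minutes.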

Row | SMILES | Kd [1] | RT [2]
1 | CC(=O)N[C@H](Cc1ccc2ccccc2c1)C(=O)N[C@H](Cc1ccc(Cl)cc1)C(=O)N[C@H](Cc1cccnc1)C(=O)N[C@@H](CO)C(=O)N[C@@H](CCCCNc1n[nH]c(N)n1)C(=O)N[C@H](CCCCNc1n[nH]c(N)n1)C(=O)N[C@@H](CC(C)C)C(=O)N[C@@H](CCCCNC(C)C)C(=O)N1CCC[C@H]1C(=O)NCC(N)=O | 0.86 nM | 5.53 min
2 | CC(=O)N[C@H](Cc1ccc2ccccc2c1)C(=O)N[C@H](Cc1ccc(Cl)cc1)C(=O)N[C@H](Cc1cccnc1)C(=O)N[C@@H](CO)C(=O)N[C@@H](CCCNC(=N)N)C(=O)N[C@H](Cc1cccnc1)C(=O)N[C@@H](CC(C)C)C(=O)N[C@@H](CCCNC(=N)N)C(=O)N1CCC[C@H]1C(=O)N[C@H](C)C(N)=O | 0.24 nM | 14.1 min
3 | CC(=O)N[C@H](Cc1ccc2ccccc2c1)C(=O)N[C@H](Cc1ccc(Cl)cc1)C(=O)N[C@H](Cc1cccnc1)C(=O)N[C@@H](CO)C(=O)N[C@@H](CCCCNC(=O)c1cccnc1)C(=O)N[C@H](CCCCNC(=O)c1cccnc1)C(=O)N[C@@H](CC(C)C)C(=O)N[C@@H](CCCCNC(C)C)C(=O)N1CCC[C@H]1C(=O)N[C@H](C)C(N)=O (Ac-[d2Nal][dPhe(4-Cl)][d3Pal]SK(Nicotinoyl)[dK](Nicotinoyl)L[Lys(iPr)]P[dA]-NH2) | 0.35 nM | 13.6 min
4 | CC(=O)N[C@H](Cc1ccc2ccccc2c1)C(=O)N[C@H](Cc1ccc(Cl)cc1)C(=O)N[C@H](Cc1cccnc1)C(=O)N[C@@H](CO)C(=O)N[C@@H](CCCCNc1n[nH]c(N)n1)C(=O)N[C@H](CCCCNc1n[nH]c(N)n1)C(=O)N[C@@H](CC(C)C)C(=O)N[C@@H](CCCCNC(C)C)C(=O)N1CCC[C@H]1C(=O)N[C@H](C)C(N)=O (Ac-[d2Nal][dPhe(4-Cl)][d3Pal]SK(Triazol3yl(1,2,4-5-NH2))[dK](Triazol3yl(1,2,4-5-NH2))L[Lys(iPr)]P[dA]-NH2) | 0.48 nM | 7.08 min
5 | COc1ccc(C(=O)CC[C@@H](NC(=O)[C@H](CCCN=C(N)N)NC(=O)[C@H](CO)NC(=O)[C@@H](Cc2cccnc2)NC(=O)[C@@H](Cc2ccc(Cl)cc2)NC(=O)[C@@H](Cc2ccc3ccccc3c2)NC(C)=O)C(=O)N[C@@H](CC(C)C)C(=O)N[C@@H](CCCN=C(N)N)C(=O)N2CCC[C@H]2C(=O)N[C@H](C)C(N)=O)cc1 (Ac-[d2Nal][dPhe(4-Cl)][d3Pal]SR[dNva(5-oxo-5-(4-MeOPh))]LRP[dA]-NH2) | 0.67 nM | 22.8 min
6 | CC(=O)N[C@H](Cc1ccc2ccccc2c1)C(=O)N[C@H](Cc1ccc(Cl)cc1)C(=O)N[C@H](Cc1cccnc1)C(=O)N[C@@H](CO)C(=O)N[C@@H](Cc1ccc(O)cc1)C(=O)N[C@H](CCCNC(N)=O)C(=O)N[C@@H](CC(C)C)C(=O)N[C@@H](CCCNC(=N)N)C(=O)N1CCC[C@H]1C(=O)N[C@H](C)C(N)=O (Ac-[d2Nal][dPhe(4-Cl)][d3Pal]SY[dCit]LRP[dA]-NH2) | – | 10.1 min
7 | CC(=O)N[C@H](Cc1ccc2ccccc2c1)C(=O)N[C@H](Cc1ccc(Cl)cc1)C(=O)N[C@H](Cc1cccnc1)C(=O)N[C@@H](CO)C(=O)N[C@@H](CCCNc1n[nH]c(N)n1)C(=O)N[C@H](CCCNc1n[nH]c(N)n1)C(=O)N[C@@H](CC(C)C)C(=O)N[C@@H](CCCCNC(C)C)C(=O)N1CCC[C@H]1C(=O)N[C@H](C)C(N)=O (Ac-[d2Nal][dPhe(4-Cl)][d3Pal]S[Orn](Triazol3yl(1,2,4-5-NH2))[dOrn](Triazol3yl(1,2,4-5-NH2))L[Lys(iPr)]P[dA]-NH2) | 0.21 nM | 6.2 min
8 | CC(=O)N[C@H](Cc1ccc2ccccc2c1)C(=O)N[C@H](Cc1ccc(Cl)cc1)C(=O)N[C@H](Cc1cccnc1)C(=O)N[C@@H](CO)C(=O)N[C@@H](Cc1ccc(Nc2n[nH]c(N)n2)cc1)C(=O)N[C@H](Cc1ccc(Nc2n[nH]c(N)n2)cc1)C(=O)N[C@@H](CC(C)C)C(=O)N[C@@H](CCCCNC(C)C)C(=O)N1CCC[C@H]1C(=O)NCC(N)=O (Ac-[d2Nal][dPhe(4-Cl)][d3Pal]S[Phe(4-NH(5-NH2triazol-3-yl))][X1]L[Lys(iPr)]PG-NH2) | – | 8.45 min
9 | CC(=O)N[C@H](Cc1ccc2ccccc2c1)C(=O)N[C@H](Cc1ccc(Cl)cc1)C(=O)N[C@H](Cc1cccnc1)C(=O)N[C@@H](CO)C(=O)N[C@@H](Cc1ccc(Nc2n[nH]c(N)n2)cc1)C(=O)N[C@H](Cc1ccc(Nc2n[nH]c(N)n2)cc1)C(=O)N[C@@H](CC(C)C)C(=O)N[C@@H](CCCCNC(C)C)C(=O)N1CCC[C@H]1C(=O)N[C@H](C)C(N)=O (Ac-[d2Nal][dPhe(4-Cl)][d3Pal]S[Phe(4-NH(5-NH2triazol-3-yl))][X1]L[Lys(iPr)]P[dA]-NH2) | – | 9 min
10 | CC(=O)N[C@H](Cc1ccc2ccccc2c1)C(=O)N[C@H](Cc1ccc(Cl)cc1)C(=O)N[C@H](Cc1cccnc1)C(=O)N[C@@H](CO)C(=O)N[C@@H](Cc1ccc(Nc2n[nH]c(N)n2)cc1)C(=O)N[C@H](Cc1ccc(Nc2n[nH]c(N)n2)cc1)C(=O)N(C)[C@@H](CC(C)C)C(=O)N[C@@H](CCCCNC(C)C)C(=O)N1CCC[C@H]1C(=O)N[C@H](C)C(N)=O (Ac-[d2Nal][dPhe(4-Cl)][d3Pal]S[Phe(4-NH(5-NH2triazol-3-yl))][X1][NMeL][Lys(iPr)]P[dA]-NH2) | – | 10.6 min
